Experimental findings from ChEMBL document CHEMBL1123761, “Inhibition of the mammalian beta-lactamase renal dipeptidase (dehydropeptidase-I) by (Z)-2-(acylamino)-3-substituted-propenoic acids” (J Med Chem, 1987) are described below.

The target in assay [1] is T1, Dipeptidase 1 (Sus scrofa) (UniProt P22412).
T1 sequence (whole entry): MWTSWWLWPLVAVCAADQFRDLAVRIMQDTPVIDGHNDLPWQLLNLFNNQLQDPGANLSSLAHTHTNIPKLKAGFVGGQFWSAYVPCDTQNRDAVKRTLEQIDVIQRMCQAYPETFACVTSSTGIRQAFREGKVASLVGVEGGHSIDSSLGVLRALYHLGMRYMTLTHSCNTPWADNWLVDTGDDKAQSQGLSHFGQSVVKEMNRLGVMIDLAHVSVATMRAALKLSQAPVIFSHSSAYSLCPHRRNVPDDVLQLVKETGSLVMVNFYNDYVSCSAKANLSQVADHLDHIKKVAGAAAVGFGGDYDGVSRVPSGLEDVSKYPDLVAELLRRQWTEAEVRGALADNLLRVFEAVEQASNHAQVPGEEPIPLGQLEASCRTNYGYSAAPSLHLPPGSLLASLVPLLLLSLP
Put plainly: Inhibitory activity against beta-lactamase renal dipeptidase at a concentration of 100 uM. Put shortly: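 Inhibitor was incubated with solubilized renal dipeptidase (50–75% ammonium sulfate fraction, 5 µg) in 50 mM MOPS pH 7.1 for 5 min at 37 °C. Glycyldehydrophenylalanine was then added to 50 µM. Rate was followed as the absorbance decrease at 275 nm over 10 min and compared with the uninhibited rate.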

For assay [2], the target named is T2, Dipeptidase 1 (Sus scrofa, UniProt P22412).
T2 sequence (P22412 whole entry): T1 sequence (whole entry)
Put plainly: Inhibitory activity against beta-lactamase renal dipeptidase.

The inhibition is the share of the control response that was lost under treatment. In assay [1], `C=CCCC(=O)N/C(=C\C)C(=O)O` had an inhibition of 57%.
`C/C=C(\NC(=O)C1C(C(C)(C)C)C1(C)C)C(=O)O` (stereo not given) showed an inhibition in assay [1] of 44%.
On to `C/C=C(\NC(=O)/C=C/c1ccccc1)C(=O)O`, for which the inhibition in assay [1] turned out to be 0%.
The molecule `C/C=C(\NC(=O)c1ccc(C)cc1)C(=O)O` displayed an inhibition in assay [1] of 2.5%.
On to `C/C=C(\NC(=O)CC1=CCCCC1)C(=O)O`, for which the inhibition in assay [1] stood at 50%.
`C/C=C(\NC(=O)CC)C(=O)O` returned an inhibition in assay [1] of 43%.
The same measure, in the same setting: next, `CO/C=C(\NC(=O)c1ccccc1)C(=O)O`: 23%; `C/C=C(\NC(=O)C12CC3CC(CC(C3)C1)C2)C(=O)O`: 3%.
The molecule `C/C=C(\NC(=O)CCCCCCCCCCCCC)C(=O)O` returned an inhibition in assay [1] of 45%.
`C/C=C(\NC(=O)CCCCCCCCCCCCCCCCC)C(=O)O` registered an inhibition in assay [1] of 12%.
`C/C=C(\NC(=O)c1ccco1)C(=O)O` displayed an inhibition in assay [1] of 57%.
Same read-out and setting: the figure for `CC(C)=C(NC(=O)c1ccccc1)C(=O)O` is 4%.
As to `C/C=C(\NC(=O)CCCCC(C)C)C(=O)O`, the inhibition in assay [1] amounted to 57%.
In assay [1], `C/C=C(\NC(=O)CCC1CCCCC1)C(=O)O` displayed an inhibition of 54%.
On the same count and under the same terms, next, `C/C=C(\NC(=O)C1C(C)(C)C1(C)C)C(=O)O`: 10%.
The same measure, in the same setting: the figure for `C/C=C(\NC(=O)C1(C)CCCCC1)C(=O)O` is 11%.
In assay [1], `C/C=C(\NC(=O)C(CC)CCCC)C(=O)O` (stereo not given) returned an inhibition of 33%.
`C[C@H](N)C(=O)N/C(=C\Cl)C(=O)O`: the inhibition in assay [1] worked out at 6%.
With `C/C=C(\NC(=O)Cc1ccccc1)C(=O)O`, in assay [1], the inhibition amounted to 21%.
`C/C=C(\NC(=O)CCCC(=O)N(C)C)C(=O)O`: the inhibition in assay [1] came out at 46%.
The same measure, in the same setting: next, `C/C=C(\NC(=O)CC1CC2CCC1C2)C(=O)O` (stereo not given): 54%.
Molecule `C/C=C(\NC(=O)c1ccc(Cl)cc1)C(=O)O` returned an inhibition in assay [1] of 7%.
With `C/C=C(\NC(=O)CCc1ccccc1)C(=O)O`, in assay [1], the inhibition stood at 30%.
Still for that read-out and setting: next, `C/C=C(\NC(=O)CCC1CCCO1)C(=O)O` (stereo not given): 51%.
In assay [1], `C/C=C(\NC(=O)CCC1CCCC1)C(=O)O` registered an inhibition of 56%.
In assay [1], `C/C=C(\NC(=O)C(C)(C)C)C(=O)O` yielded an inhibition of 0%.
Take `C/C=C(\NC(=O)c1c(Cl)cccc1Cl)C(=O)O`: the inhibition in assay [1] came to 0%.
Still for that read-out and setting: the figure for `C/C=C(\NC(=O)COc1ccccc1)C(=O)O` is 3%.
As to `C/C=C(\NC(=O)C(C)C)C(=O)O`, the inhibition in assay [1] was 31%.
As usually defined, the Ki is the equilibrium dissociation constant of an inhibitor or competing ligand from its target. Lower therefore signals a stronger hold on the target. In turn, `CCOC(=S)SCCCCC/C=C(\NC(=O)C1CC1(C)C)C(=O)O` (stereo not given) gave a Ki in assay [2] of 44 nM.
`C/C=C(\NC(=O)CCCCCCCCC(=O)O)C(=O)O` displayed an inhibition constant Ki in assay [2] of 28000 nM.
`C/C=C(\NC(=O)CCCCCCCCCC)C(=O)O`: the affinity in assay [2], expressed as Ki, was 19000 nM.
For the molecule `CCCCCCCC/C=C(\NC(=O)C1CC1(C)C)C(=O)O` (stereo not given), in assay [2], the inhibition constant (Ki) came to 110 nM.
In the case of `CC1(C)C[C@@H]1C(=O)N/C(=C\CCCCSC[C@H](N)C(=O)O)C(=O)O` (stereo in doubt; 176) [CILASTATIN], the affinity in assay [2], expressed as Ki, was 110 nM.
`C/C=C(\NC(=O)[C@H]1[C@@H]2CCCC[C@@H]21)C(=O)O` yielded an inhibition constant (Ki) in assay [2] of 4200 nM.
Same read-out and setting: the figure for `C/C=C(\NC(=O)C1CC1(Br)Br)C(=O)O` (stereo not given) is 30 nM.
`COCCCC/C=C(\NC(=O)C1CC1(C)C)C(=O)O` (stereo not given) yielded an inhibitory constant (Ki) in assay [2] of 160 nM.
On the same count and under the same terms, next, `CC1(C)CC1C(=O)N/C(=C\CCCCC[N+](C)(C)CCO)C(=O)[O-]` (stereo not given): 910 nM.
Molecule `CC1(C)CC1C(=O)N/C(=C\CCCCCCC[N+](C)(C)C)C(=O)[O-]` (stereo not given) had a Ki in assay [2] of 570 nM.
Turning to `CC1(C)CC1C(=O)N/C(=C\C1CCCCC1)C(=O)O` (stereo not given), the affinity in assay [2] corresponds to a Ki of 400 nM.
Same read-out and setting: next, `CCCCC/C=C(\NC(=O)C1CC1(Cl)Cl)C(=O)O` (stereo not given): 60 nM; `CC(=O)NCCCCC/C=C(\NC(=O)C1CC1(C)C)C(=O)O` (stereo not given): 230 nM; `CC1(C)CC1C(=O)N/C(=C\CCCCSCC(=O)O)C(=O)O` (stereo not given): 130 nM.
The same measure, in the same setting: next, `CC1(C)CC1C(=O)N/C(=C\CCC(=O)O)C(=O)O` (stereo not given): 140 nM; `CC1(C)CC1C(=O)N/C(=C\CCCCSc1ccccc1C(=O)O)C(=O)O` (stereo not given): 60 nM.
